Assay results published in ChEMBL document CHEMBL1165982, “Induction of G(2)/M phase arrest and apoptosis by oridonin in human laryngeal carcinoma cells” (J Nat Prod, 2010).
Activity calls are given as the source filed them. The rule behind the calls is not given here.

How the values were obtained:
Format in all cases: functional, cell-based
HEp-2 [1] = test: Induction of apoptosis in human Hep2 cells assessed as pro-caspase 3 level at 36 uM by Western blot analysis; conditions: TDE = time-dependent effect
Summary of the method: (§1)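 Treatment: 36 µM for 0, 6, 12 or 24 h, alone or with 2.5 mM N-acetylcysteine or 500 U/mL catalase. Lysis 60 min at 4 °C in Hepes pH 7.4/1% Triton X-100 with phosphatase and protease inhibitors, spin 13000g. Lysates run on 12% SDS-PAGE, blotted to nitrocellulose, probed with polyclonal antibodies, HRP/DAB detection. Representative of ≥3 experiments.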

HEp-2 [2] = test: Induction of apoptosis in human Hep2 cells at 36 uM after 24 hrs by MTT assay in presence of Ac-LEHD-cmk caspase 9 inhibitor
Summary of the method: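 Pretreatment: HEp-2 (1.2 × 10^4/well, plated 24 h earlier) given caspase-9 inhibitor Ac-LEHD-cmk at 5, 10 or 20 µM for 1 h. Then 36 µM for 24 h. Inhibitory ratio by MTT, n = 3, mean ± SD.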

HEp-2 [3] = test: Induction of apoptosis in human Hep2 cells at 36 uM after 24 hrs by MTT assay in presence of z-VAD-fmk pan-caspase inhibitor
Summary of the method: (§2)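 HEp-2 cells in RPMI-1640 with 10% FBS at 37 °C, 5% CO2, seeded at 1.2 × 10^4 cells/well and grown 24 h. Pretreated 1 h with z-DEVD-fmk (5 µM, line 1) or z-VAD-fmk (10 µM, line 2), then exposed to 36 µM agent for 24 h, with DMSO below 0.05%. Cell inhibitory ratio read by MTT; n = 3, mean ± SD.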

HEp-2 [4] = test: Induction of apoptosis in human Hep2 cells at 36 uM after 24 hrs by MTT assay in presence of z-DEVD-fmk caspase 3 inhibitor; summary of the method: as §2
HEp-2 [5] = test: Induction of apoptosis in human Hep2 cells assessed as increase in pro-apoptotic Bax protein at 36 uM after 24 hrs by Western blot analysis in presence of NAC; summary of the method: as §1
HEp-2 [6] = test: Induction of apoptosis in human Hep2 cells assessed as decrease in Bcl-2 at 36 uM after 24 hrs by Western blot analysis in presence of NAC; summary of the method: as §1
HEp-2 [7] = test: Induction of apoptosis in human Hep2 cells assessed as increase in AIF level at 36 uM after 24 hrs by Western blot analysis in presence of NAC; summary of the method: as §1
HEp-2 [8] = test: Induction of apoptosis in human Hep2 cells assessed as cleaved caspase 3 level at 36 uM after 24 hrs by Western blot analysis in presence of NAC; summary of the method: as §1
HEp-2 [9] = test: Induction of apoptosis in human Hep2 cells assessed as caspase activated DNase level at 36 uM after 24 hrs by Western blot analysis in presence of NAC; summary of the method: as §1
HEp-2 [10] = test: Induction of apoptosis in human Hep2 cells assessed as increase in pro-apoptotic Bax protein at 36 uM after 24 hrs by Western blot analysis in presence of CAT; summary of the method: as §1
HEp-2 [11] = test: Induction of apoptosis in human Hep2 cells assessed as decrease in Bcl-2 at 36 uM after 24 hrs by Western blot analysis in presence of CAT; summary of the method: as §1
HEp-2 [12] = test: Induction of apoptosis in human Hep2 cells assessed as increase in AIF level at 36 uM after 24 hrs by Western blot analysis in presence of CAT; summary of the method: as §1
HEp-2 [13] = test: Induction of apoptosis in human Hep2 cells assessed as cleaved caspase 3 level at 36 uM after 24 hrs by Western blot analysis in presence of CAT; summary of the method: as §1
HEp-2 [14] = test: Induction of apoptosis in human Hep2 cells assessed as caspase activated DNase level at 36 uM after 24 hrs by Western blot analysis in presence of CAT; summary of the method: as §1
HEp-2 [15] = test: Induction of apoptosis in human Hep2 cells assessed as decrease in cyclin B level at 36 uM after 24 hrs by Western blot analysis; conditions: TDE = time-dependent effect; summary of the method: as §1
HEp-2 [16] = test: Induction of apoptosis in human Hep2 cells assessed as decrease in cdc2 level at 36 uM after 24 hrs by Western blot analysis; conditions: TDE = time-dependent effect; summary of the method: as §1
HEp-2 [17] = test: Induction of apoptosis in human Hep2 cells assessed as increase in phospho-cdc2 (Tyr15) level at 36 uM from 6 to 24 hrs by Western blot analysis; summary of the method: as §1
HEp-2 [18] = test: Induction of apoptosis in human Hep2 cells assessed as increase in phospho-cdc25C (ser216) level at 36 uM from 6 to 24 hrs by Western blot analysis; summary of the method: as §1
HEp-2 [19] = test: Induction of apoptosis in human Hep2 cells assessed as increase in p21/WAF1 level at 36 uM from 6 to 24 hrs by Western blot analysis; summary of the method: as §1
HEp-2 [20] = test: Induction of apoptosis in human Hep2 cells assessed as increase in p21/WAF1 level at 36 uM after 24 hrs by Western blot analysis; summary of the method: as §1
HEp-2 [21] = test: Induction of apoptosis in human Hep2 cells assessed as decrease in cyclin B level at 36 uM after 24 hrs by Western blot analysis in presence of NAC; summary of the method: as §1
HEp-2 [22] = test: Induction of apoptosis in human Hep2 cells assessed as decrease in cdc2 level at 36 uM after 24 hrs by Western blot analysis in presence of NAC; summary of the method: as §1
HEp-2 [23] = test: Induction of apoptosis in human Hep2 cells assessed as increase in phospho-cdc2 (Tyr15) level at 36 uM from 6 to 24 hrs by Western blot analysis in presence of NAC; summary of the method: as §1
HEp-2 [24] = test: Induction of apoptosis in human Hep2 cells assessed as increase in phospho-cdc25C (ser216) level at 36 uM from 6 to 24 hrs by Western blot analysis in presence of NAC; summary of the method: as §1
HEp-2 [25] = test: Induction of apoptosis in human Hep2 cells assessed as increase in p21/WAF1 level at 36 uM from 6 to 24 hrs by Western blot analysis in presence of NAC; summary of the method: as §1
HEp-2 [26] = test: Induction of apoptosis in human Hep2 cells assessed as increase in p21/WAF1 level at 36 uM after 24 hrs by Western blot analysis in presence of NAC; summary of the method: as §1

In the case of `C=C1C(=O)[C@]23[C@H](O)[C@H]1CC[C@H]2[C@@]12CO[C@]3(O)[C@@H](O)[C@@H]1C(C)(C)CC[C@@H]2O` [ORIDONIN], the Activity (HEp-2 [1]) was “tde”, the Activity (HEp-2 [2]) was “Active” and the Activity (HEp-2 [3]) was “inactive”. For the same molecule, the Activity (HEp-2 [4]) was “inactive”, the Activity (HEp-2 [5]) was “inactive” and the Activity (HEp-2 [6]) was “inactive”. The Activity (HEp-2 [7]) was “inactive”, the Activity (HEp-2 [8]) was “inactive” and the Activity (HEp-2 [9]) was “inactive”. For the same molecule, the Activity (HEp-2 [10]) was “inactive”, the Activity (HEp-2 [11]) was “inactive” and the Activity (HEp-2 [12]) was “inactive”. For the same molecule, the Activity (HEp-2 [13]) was “inactive”, the Activity (HEp-2 [14]) was “inactive” and the Activity (HEp-2 [15]) was “tde”. The Activity (HEp-2 [16]) was “tde”, the Activity (HEp-2 [17]) was “Active” and the Activity (HEp-2 [18]) was “Active”. For the same molecule, the Activity (HEp-2 [19]) was “Active”, the Activity (HEp-2 [20]) was “inactive” and the Activity (HEp-2 [21]) was “inactive”. The Activity (HEp-2 [22]) was “inactive”, the Activity (HEp-2 [23]) was “inactive” and the Activity (HEp-2 [24]) was “inactive”. For the same molecule, the Activity (HEp-2 [25]) was “inactive” and the Activity (HEp-2 [26]) was “inactive”.
